Results filed as inconclusive are left out.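 The calls were made as follows, unless noted: active = viability at or below 27.92% in each of two runs, the all-compound median minus 4 SD; inconclusive = no clear call, values can overlap the other calls; inactive = the rest.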
Experiments:
[1] = S. cerevisiae growth inhibition in permissive medium (OD615), pilot counter-assay for S. cerevisiae lifespan shortening project, permissive growth control (AID 705;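 active = growth inhibition above 25% in both replicates, a cutoff set 3 SD above the mean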); settings: OD615, 24 h, at 10 µM, active compounds read high
Summary of the method: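 Test system: Saccharomyces cerevisiae strain carrying genetically modified DeaD replicative-lifespan system; buffer or medium: SC raffinose/galactose permissive medium; dosing: one dose 10 µM, DMSO 0.25% final; times: 24 h exposure, 30 °C; measured by: OD at 615 nm; read-out basis: growth inhibition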

[2] = S. cerevisiae growth inhibition in restrictive medium, OD615, pilot screen, restrictive growth control, yeast lifespan reduction project (AID 706;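 active = growth inhibition above a set limit, 3 SD over mean compound inhibition, in both replicates, cut at about 43% in these data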;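 also: modified DeaD lifespan yeast strain shifted to restrictive glucose medium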); settings: OD615, 48 h, at 10 µM, active compounds read high
Summary of the method: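 material = engineered S. cerevisiae DeaD strain | buffer or medium = glucose-based CSMM-D restrictive medium | dosing = one concentration, 10 µM final, 0.25% DMSO | schedule = 4 h pre-growth plus 48 h compound exposure, 30 °C | detection = OD615 absorbance reading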

[3] = doxorubicin toxicity protection in MRP-1 cells – H69AR cells, CellTiter-Glo, duplicate, MRP-1 activator project, pilot screen (AID 807;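 active = viability increase at or above a cutoff of the median across tested compounds plus 3 SD, cut at about 8.5% in these data, passing the limit was not always enough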;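 also: compound pretreatment 18-22 h then 72 h combined with doxorubicin; 0% = doxorubicin alone and 100% = vehicle without doxorubicin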); settings: H69AR viability with doxorubicin, CellTiter-Glo luminescence; at 10 µM; active compounds read high
[4] = viability of HCT116 without oncogenic beta-catenin – human colon tumor cells, pilot screen (AID 823;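 active = cell viability at or below a set limit in both duplicate runs, the limit being the all-compound median minus 4 SD, cut at about 23% in these data, passing the limit was not always enough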;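 also: 0% = wells killed by 20 µM Hyamine and 100% = untreated DMSO cell wells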); settings: HCT116 beta-catenin knockout viability, CellTiter-Glo, 60 h; at 10 µM; active compounds read low
[5] = viability of PTEN-null HCT116 cells – cell-based, HCT116 clonal line, CellTiter-Glo, pilot screen (AID 824); settings: HCT116 PTEN-deleted viability, 60 h, at 10 µM, active compounds read low;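 also: 0% = 20 µM Hyamine control and 100% = vehicle cell control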
[6] = RAM pathway blockade in budding yeast – dse1pr::URA3 reporter, 5-FOA selection, pilot screen (AID 869;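 active = inhibition over a set limit, the all-compound mean plus 3 SD, in both replicate runs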;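 also: 0% = DMSO wells with no growth and 100% = 10 µM 1-NA-PP1 with full growth; RAM network block rescues cells from 5-FOA so hits raise OD615 growth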); settings: S. cerevisiae dse1pr::URA3 5-FOA growth, OD615, 2 d; at 10 µM; active compounds read high; strain carries analog-sensitive mutant Cbk1 kinase
[7] = RAM signaling pathway blockade in yeast – S. cerevisiae, Pdr1DBD-CYC8 efflux-inhibited sensitized strain, primary screen (AID 1298;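 active = RAM network inhibition above 8.4% in each of two replicates, 3 SD over the compound average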;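 also: 0% = DMSO untreated cells without growth and 100% = 10 µM 1-NA-PP1 full growth; higher means more yeast growth rescued from 5-FOA killing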); settings: S. cerevisiae cbk1-as DSE1-URA3 strain, 5-FOA growth OD615, 2 d; at 50 µM; active compounds read high

O=S(=O)(NCCCN1CCN(c2ccccc2F)CC1)c1cccc2cccnc12
inactive: growth inhibition [1] -1.96% | growth inhibition [2] 6.3% | viability increase [3] -2.92% | viability [4] 77.9% | viability [5] 77.4% | inhibition [6] 0.97% | RAM network inhibition [7] 5.43%

CC(=O)c1c(NCc2ccccc2)nc(=O)n(-c2ccccc2)c1C
inactive: growth inhibition [1] -4.12% | growth inhibition [2] 4.42% | viability increase [3] -1.28% | viability [4] 94.7% | viability [5] 97% | inhibition [6] 1.98% | RAM network inhibition [7] 4.07%

CCOC(=O)C1CCCN(C(=O)c2cn(CC(C)C)c(=O)c3cc(OC)c(OC)cc23)C1 (configuration not stated)
inactive: growth inhibition [1] -8.41% | growth inhibition [2] -15.7% | viability increase [3] -3.43% | viability [4] 97% | viability [5] 95% | inhibition [6] 0.555% | RAM network inhibition [7] 0.93%

Cc1oc2c(c(=O)c1C)C(=O)CC(c1ccccc1)C2 (configuration not stated)
inactive: growth inhibition [1] -10.3% | growth inhibition [2] -15.9% | viability increase [3] -3.41% | viability [4] 88.5% | viability [5] 91% | inhibition [6] 0.115% | RAM network inhibition [7] -1.15%

Oc1ccccc1-c1nnc(COc2ccccc2)o1
inactive: growth inhibition [1] -1.18% | growth inhibition [2] 14.6% | viability increase [3] -1.43% | viability [4] 72.2% | viability [5] 75.5% | inhibition [6] 1.24% | RAM network inhibition [7] 5.2%

COc1cc2c(cc1OC)C(C(=O)N1CCCC1)C(c1ccccc1F)N(C)C2=O (configuration not stated)
inactive: growth inhibition [1] -23.3% | growth inhibition [2] -16.3% | viability increase [3] -1.68% | viability [4] 91.3% | viability [5] 97% | inhibition [6] 0.27% | RAM network inhibition [7] 3.55%

Cc1cc(C)cc(N(CC(=O)N2CCn3c2nc2ccccc23)S(=O)(=O)c2c(C)noc2C)c1
inactive: growth inhibition [1] -5.97% | growth inhibition [2] 11.2% | viability increase [3] -4.06% | viability [4] 88.9% | viability [5] 90.9% | inhibition [6] 1.79% | RAM network inhibition [7] 10.1%

COC(=O)CCS(=O)(=O)c1cc(Cl)ccc1Cl
inactive: growth inhibition [1] -5.18% | growth inhibition [2] 7.17% | viability increase [3] -1.81% | viability [4] 95.4% | viability [5] 94.9% | inhibition [6] -1.08% | RAM network inhibition [7] 1.34%

COc1cccc(-n2c(Cc3cc(=O)[nH]c(=O)[nH]3)nnc2SCC(=O)NC2CCCC2)c1
inactive: growth inhibition [1] -6.3% | growth inhibition [2] 8.16% | viability increase [3] -0.03% | viability [4] 101% | viability [5] 101% | inhibition [6] 2.87% | RAM network inhibition [7] -1.25%

Cc1c(C(=O)NCc2ccccc2)oc2ccc(S(=O)(=O)N3CCCC3)cc12
inactive: growth inhibition [1] -11.4% | growth inhibition [2] 3.53% | viability increase [3] -2.64% | viability [4] 97% | viability [5] 93.1% | inhibition [6] 1.49% | RAM network inhibition [7] 2.93%

Cc1ccc(NC(=O)c2ccco2)cc1C
inactive: growth inhibition [1] 4.04% | growth inhibition [2] 0.435% | viability increase [3] -3.07% | viability [4] 95.5% | viability [5] 90.5% | inhibition [6] 0.665% | RAM network inhibition [7] 0.93%

Cc1ccc(SCC(=O)NCC(C)C)cc1
inactive: growth inhibition [1] -0.86% | growth inhibition [2] 6.93% | viability increase [3] 0.66% | viability [4] 97.1% | viability [5] 102% | inhibition [6] 0.42% | RAM network inhibition [7] 0.68%

CC(=O)N1CCc2cc(C(=O)CN3CCN(C(=O)c4ccco4)CC3)ccc21
inactive: growth inhibition [1] 4.58% | growth inhibition [2] 3.74% | viability increase [3] -2.02% | viability [4] 105% | viability [5] 93.3% | inhibition [6] 3.93% | RAM network inhibition [7] 2.07%

CCCC(=O)NC(C)c1nc2ccccc2n1C (configuration not stated)
inactive: growth inhibition [1] -18.7% | growth inhibition [2] -2.34% | viability increase [3] 2.12% | viability [4] 101% | viability [5] 102% | inhibition [6] 1.45% | RAM network inhibition [7] 1.79%

CN(C)CCNC(=O)c1cc2c(=O)n(C)c3ccccc3c2n1C
inactive: growth inhibition [1] 0.095% | growth inhibition [2] -1.67% | viability increase [3] -5.64% | viability [4] 52.9% | viability [5] 54.4% | inhibition [6] 1.12% | RAM network inhibition [7] -0.26%

CCOc1ccc(C2NC(=O)c3n[nH]c(C)c32)cc1 (configuration not stated)
inactive: growth inhibition [1] -3.56% | growth inhibition [2] 8.35% | viability increase [3] 1.63% | viability [4] 107% | viability [5] 103% | inhibition [6] 1.07% | RAM network inhibition [7] 0.36%

Reference: PubChem BioAssay
